Type in all cases: cell-based
Data set [1] relates to HeLa cells. Put plainly: Protein-CPP. The conditions noted are these: 1 h; for Delivery of I into the cytosol with CPP-additive at 2.5 μM: I 5 μM + CPP-additive 2.5 μM, serum-free.
For data set [2], the system named is HeLa cells. Put plainly: Time-lapse fluorescence microscopy of Cy5-labeled CPP-additives. The conditions noted are these: for Time until nucleolar mCherry signals are observed: serum-free, images at 60 s intervals. In outline: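 HeLa cells given Cy5-labeled R10 peptide additives (1 μM), with or without the hydrophobic motif, in serum-free FluoroBrite DMEM. Confocal imaging at 5 and 10 min, with line-scan profiles of Cy5 distribution. For cotreatment, NLS-mCherry-R10 cargo (5 μM) and additive were added after 60 s of baseline imaging. Frames taken every 60 s for 15 min to track nucleolar mCherry.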

The test system of data set [3] is HeLa cells. Put plainly: Lactate dehydrogenase. The conditions noted are these: 1 h. The procedure, abridged:
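HeLa cells exposed to CPP-additives at 2.5, 5 or 10 μM for 1 h in serum-free FluoroBrite DMEM. Membrane integrity judged by lactate dehydrogenase released into the medium. Mean ± SE of three biological replicates.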

The subject of data set [4] is HeLa cells. Put plainly: Mitochondrial dehydrogenase. Conditions: 1 h, serum-free FluoroBrite DMEM. In outline: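 HeLa cells exposed 1 h to CPP-additive (2.5, 5 or 10 μM) in serum-free FluoroBrite DMEM, then viability read by WST-1 reduction to formazan by mitochondrial dehydrogenase. For prolonged exposure, cells coincubated 1 h with NLS-mCherry-R10 cargo plus additive, supernatant replaced with fresh culture medium, and WST-1 read after 24 h.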

[5] abbreviates: HeLa, 2.5, 5 or 10 μM CPP-additive.
The mark [6] stands for this setting: HeLa, 2.5, 5 or 10 μM CPP-additive, three biological replicates.

In the case of `O=C(O)CCCc1ccc2ccc3cccc4ccc1c2c34` [PyB, pyrenebutyrate, reference compound], in the data set with HeLa cells [1] (PyB 50 μM 5 min, then I 5 μM), the “Uptake of I at lowered I concentration with PyB” value is on record as “loss of enhanced uptake of I”. In addition, in the data set with HeLa cells [1] (PyB 10 and 5 μM 5 min, then I), the “Uptake of I after pretreatment with PyB at 10 μM and lower” value is listed as “only endosomal uptake”.
For the molecule TNB-Cy5-R10 [compound 22], the “Line-scan profile of Cy5 fluorescence after 10 min” value with HeLa cells [2] (1 μM peptide alone) is recorded as “mainly observed within the interior of cells”. Also, in the data set on HeLa cells [2] (1 μM peptide alone, serum-free FluoroBrite DMEM, 37 °C, time-lapse), the “Localisation of Cy5-labeled CPP-additive over time” value was “quickly enters the cytosol”. The “Time until nucleolar mCherry signals are observed” value with HeLa cells [2] (I 5 μM + Cy5-additive 1 μM) is given as 15 min.
As for TNB-Cy5-R10-ILFF [compound 23], in the data set on HeLa cells [2] (1 μM peptide alone), the “Line-scan profile of Cy5 fluorescence after 10 min” value is “remained concentrated around the cell periphery”. Moreover, the “Time until cell-surface-associated additive is internalized into endosomes” value with HeLa cells [2] (23 1 μM 5 min at 37 °C, washed, time-lapse 30 min) is listed as 30 min. Moreover, in the data set with HeLa cells [2] (I 5 μM + Cy5-additive 1 μM), the “Cell membrane accumulation of additive in the presence of I” value is “persisted even after 10 min” and the “Time until nucleolar mCherry signals are observed” value came out at 3 min.
In the case of TNB-R10-FWF [compound 3], in the data set on HeLa cells [3] (HeLa, 5 μM CPP-additive), the “LDH release (membrane integrity)” value was “significantly released”. In the data set on HeLa cells [4] (HeLa, 5 μM CPP-additive), the “Cytotoxicity (WST1 assay)” value is recorded as “no cytotoxicity”.
For TNB-R10-ILIL [compound 4], the “LDH release (membrane integrity)” value with HeLa cells [3] (setting [5]) is reported as “no LDH release”. Besides, the “Cytotoxicity (WST1 assay)” value in the data set on HeLa cells [4] (setting [6]) is listed as “no cytotoxic effect”.
In the same order, the values of TNB-R10-ILLL [compound 5] are “no LDH release” and “no cytotoxic effect”.
As for TNB-R10-Nal2 [compound 7], the “Delivery of I into the cytosol with CPP-additive at 2.5 μM” value in the data set with HeLa cells [1] is given as “successful delivery”.
As to TNB-R10-Nal [compound 6], the “Delivery of I into the cytosol with CPP-additive at 2.5 μM” value with HeLa cells [1] was “successful delivery”.
alk-Cy5-R10-ILFF [alkylated analogue]: in the data set with HeLa cells [2] (alk-Cy5-R10-ILFF 1 μM alone or with I 5 μM, 10 min), the “Membrane interaction and facilitation of protein-CPP uptake” value is “incapable of both interacting with the cell membrane and facilitating the uptake of protein-CPPs”.

Values taken from article PMC10655119 (Journal of the American Chemical Society, 2023).
